Test [1] deals with T1, Vascular cell adhesion protein 1 (Homo sapiens, UniProt P19320).
T1 sequence (P19320 whole entry): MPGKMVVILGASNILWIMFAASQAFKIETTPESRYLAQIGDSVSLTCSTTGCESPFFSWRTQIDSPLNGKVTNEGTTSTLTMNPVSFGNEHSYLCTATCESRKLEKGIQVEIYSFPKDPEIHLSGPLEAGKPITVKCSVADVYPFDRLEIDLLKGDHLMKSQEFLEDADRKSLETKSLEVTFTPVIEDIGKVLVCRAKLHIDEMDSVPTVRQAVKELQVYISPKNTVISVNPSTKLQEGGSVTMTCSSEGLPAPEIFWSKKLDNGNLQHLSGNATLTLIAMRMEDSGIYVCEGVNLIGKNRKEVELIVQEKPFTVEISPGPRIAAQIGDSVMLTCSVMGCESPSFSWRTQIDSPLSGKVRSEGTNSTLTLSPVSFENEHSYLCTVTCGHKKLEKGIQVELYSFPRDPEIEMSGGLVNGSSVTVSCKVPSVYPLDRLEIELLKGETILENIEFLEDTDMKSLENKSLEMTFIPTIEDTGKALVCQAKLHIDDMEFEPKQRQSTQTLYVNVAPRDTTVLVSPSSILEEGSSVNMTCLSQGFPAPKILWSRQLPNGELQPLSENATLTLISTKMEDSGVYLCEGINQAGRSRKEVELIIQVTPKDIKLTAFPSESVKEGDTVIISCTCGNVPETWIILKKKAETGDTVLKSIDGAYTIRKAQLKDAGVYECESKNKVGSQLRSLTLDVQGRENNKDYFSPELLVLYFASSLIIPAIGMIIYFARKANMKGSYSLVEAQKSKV
The test can be described thus: In vitro inhibitory potency compared to IL1-beta induced VCAM-1 in human endothelial cells (ELISA assay). In outline:
(§1)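 Whole-cell ELISA on primary HUVECs plated at 5 × 10^4 cells/mL in EBM/2% FBS with growth supplements. Compound preincubated 24 h at 37 °C, then inducer added (TNFα at 5 ng/mL final, or IL-1β or PMA in its place) for 6 h at 37 °C. Mouse monoclonal anti-E-selectin, anti-ICAM-1 or anti-VCAM-1 was applied overnight at 4 °C, then HRP anti-mouse IgG. Detection with OPD, A490. Triplicate assays.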
Background: ELISA stands for enzyme-linked immunosorbent assay.

In test [2] the target is T1, Vascular cell adhesion protein 1. The test can be described thus: In vitro inhibitory potency compared to PMA induced VCAM-1 in human endothelial cells (ELISA assay). The procedure, abridged: as §1
The nature of test [3]: Inhibition of VCAM-1 in human endothelial cells.
The target in test [4] is T1, Vascular cell adhesion protein 1. The test can be described thus: In vitro inhibitory potency compared to TNF-alpha induced VCAM-1 in human endothelial cells (ELISA assay). The procedure, abridged:
as §1

For test [5] the target is unchanged. Description: In vitro inhibitory potency compared to IL1-beta induced VCAM-1 expression in human endothelial cells (ELISA assay). In outline: (§2)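 Primary HUVECs seeded at 5 × 10^4 cells/mL in EBM/2% FBS with EGF, bovine brain extract and gentamicin. Compound added next day for 24 h at 37 °C, then inducer (IL-1β or PMA, level not stated) for 6 h at 37 °C. Whole-cell ELISA used mouse monoclonal anti-ICAM-1 or anti-VCAM-1, HRP donkey anti-mouse IgG and OPD, read at 490 nm. Run in triplicate.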

Test [6] shares this target. The test can be described thus: In vitro inhibitory potency compared to PMA induced VCAM-1 expression in human endothelial cells (ELISA assay). The procedure, abridged:
as §2

For test [7] the target is unchanged. The test can be described thus: Inhibition of VCAM-1 in human endothelial cells. In outline:
as §1

The IC50 is the concentration that inhibits the measured activity by half. Low values mean higher potency, high ones lower potency.

Each structure is given as a SMILES string.

Regarding `NC(=O)c1cc2c(Oc3ccc(Br)cc3)cncc2s1` [4-(4-Bromo-phenoxy)-thieno[2,3-c]pyridine-2-carboxylic acid amide], the half-inhibitory concentration (IC50) came out at 7 nM in test [1], 20 nM in test [2], 48 nM in test [3] and 8 nM in test [4].

For the compound `CNC(=O)c1cc2c(Oc3ccc(Cl)cc3)cncc2s1` [4-(4-Chloro-phenoxy)-thieno[2,3-c]pyridine-2-carboxylic acid methylamide], the IC50 in test [5] was 70 nM; in test [3], above 1000 nM; in test [6], 200 nM.

In turn, `Cc1ccc(Sc2cncc3sc(C(N)=O)cc23)cc1` [4-p-Tolylsulfanyl-thieno[2,3-c]pyridine-2-carboxylic acid amide] registered an IC50 in test [7] above 1000 nM.

In the case of `CNC(=O)c1cc2c(Oc3ccc(COCCOCCOC)cc3)cncc2s1` [4-{4-[2-(2-Methoxy-ethoxy)-ethoxymethyl]-phenoxy}-thieno[2,3-c]pyridine-2-carboxylic acid methylamide], the IC50 is 20 nM in test [1], 20 nM in test [2], 120 nM in test [3] and 30 nM in test [4].

The values above are taken from BindingDB's records for doi:10.1021/jm0101702 (Abbott Laboratories, 2001).
